# High-throughput results as filed in PubChem BioAssay.
# Ecoli rRNA inh – inhibits bacterial ribosomal RNA function over humanized ribosomes. E. coli WT GFP vs humanized-ribosome RFP mutants, fluorescence, 24 h; stronger effect = lower value; DMSO median 0, no signal -100. GFP signal change (wild-type ribosome), % (test concentration not listed). 1.6% of 350,000 active. AID 720706;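 active means significant combined selectivity score with lowered wild-type GFP, culture density cut under 30%, mutant RFP and density less affected; inactive means any of these conditions unmet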
# S100A4 inh HTS – inhibitors of human S100A4 binding to myosin IIA peptide. P26447. S100A4/TAMRA-MyoIIA peptide fluorescence polarization. inhibition, % at 10.7 µM. 0.14% of 360,000 active;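 active means mean inhibition of at least 70% across replicates, with every replicate also reaching that level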
# Target sequence (P26447 whole entry, looked up): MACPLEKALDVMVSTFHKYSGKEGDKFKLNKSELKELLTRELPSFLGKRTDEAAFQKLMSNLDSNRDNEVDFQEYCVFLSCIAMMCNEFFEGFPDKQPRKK
#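 Test system: S100A4 monomer protein; Medium: HEPES pH 7.2 with CaCl2, KCl, NaCl, DTT, Triton; Probe or stimulus: TAMRA-labelled myosin IIA heavy-chain peptide probe, 5 nM; Doses: one dose per compound; Times: polarization read 5 min after assay mix addition, stable 5–60 min; Benchmarks: neutral control DMSO, positive control TFP.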
# Vif inh – HIV Vif inhibition. HEK293T cells, Vif self-association by quenched fluorescence, imaging, 24 h. inhibition, % at 7.49 µM. 0.35% of 340,000 active. AID 602346; in the data active means inhibition above about 50%, passing the limit was not always enough
# HIV Env fusion – blocks HIV Env-driven cell-cell fusion; HeLa-JRFL Env/CEM21 cell fusion, luciferase; inhibition, % at 12.3 µM; 1.1% of 360,000 active;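 active means mean replicate inhibition score of at least 50 and every replicate individually at or above 50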
# miR122 inh – inhibitors of miR-122 in Huh7 cells; Huh7 miR-122 Renilla luciferase sensor, 48 h; neutral wells = 0, positive control = 100; activation (reporter increase), % at 12.5 µM; 0.3% of 340,000 active; AID 602342;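 active means mean replicate activation score at least 90 and every replicate individually at or above 90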;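 further: higher luciferase means less miR-122 activity so hits act as miR-122 inhibitors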
# FN deposit inh – fibronectin deposition inhibition. 0.086% of 350,000 active. inhibition, % at 12.6 µM. AH1F fibroblasts, Alexa488-fibronectin deposition fluorescence, overnight;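 active means mean inhibition across replicates of 30% or more, regardless of how many single replicates reach that level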
#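 Material – AH1F fibroblast monolayer, labelled fibronectin deposition · Reagent – labelled fibronectin 24 nM · Timing – 1 h adhesion, overnight exposure · Measured by – fluorescence at 485 nm excitation, 525 nm emission · Read-out – inhibition of fibronectin deposition signal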
# Hits are given with their value; n = inactive; x = no result shown; [ ] = another dose, or the depositor's remark. Hits are enriched below; roughly 2.6% of the tested compounds scored in any of these assays.
SMILES,Ecoli rRNA inh,S100A4 inh HTS,Vif inh,HIV Env fusion,miR122 inh,FN deposit inh
COc1ccccc1NS(=O)(=O)c1cc(NC(=O)c2cccs2)ccc1N1CCOCC1,n,n,n,n,111.7,n
Cc1ccc(S(=O)(=O)N2C[C@@H]3[C@H]4CC[C@H](C4)[C@@H]3[C@@H](C)[C@@H]2c2cccn2Cc2ccccc2)cc1,n,n,n,n,x,n
O=C(C[C@H]1CC[C@@H]2[C@H](COC[C@@H](O)CN2C(=O)Nc2ccc(C(F)(F)F)cc2)O1)NCC1CCCCC1,n,n,x,x,n,n
CC(=O)Nc1ccc(S(=O)(=O)NCC(=O)OCC(=O)NC23CC4CC(CC(C4)C2)C3)cc1,x,x,75.5,n,n,n
CCOc1ccccc1NC(=O)c1nc(S(=O)(=O)Cc2ccccc2)ncc1Cl,n,n,n,n,n,n
C[C@H](CO)N1C[C@H](C)[C@@H](CN(C)C(=O)Nc2ccc(C(F)(F)F)cc2)OCCCC[C@H](C)Oc2ccc(NS(=O)(=O)c3ccc(F)cc3)cc2C1=O,n,n,x,69.8[16.7 µM],n,n
O=C(NCc1ccccc1)c1ccc(Cl)c(NC2=NC3CS(=O)(=O)CC3S2)c1 (stereo unspecified),n,n,60,n,x,n
CCC(=O)N1[C@@H](CO)[C@@H](c2ccccc2)C12CN(Cc1nccs1)C2,n,n,x,x,x,x
COc1ccc(S(=O)(=O)Nc2ccc3c(c2)C(=O)N([C@H](C)CO)C[C@@H](C)[C@@H](CN(C)C(=O)CCC(F)(F)F)OCCCC[C@@H](C)O3)cc1,n,n,x,n,n,x
Cc1cc(/C=C2\SC(=S)N(Cc3ccco3)C2=O)c(C)n1-c1cccnc1,x,x,187,n,n,n
S=C(NCCc1ccccc1)Nc1nccs1,-22.4,n,n,n,n,n
Cc1ccccc1-c1ccc([C@H]2[C@@H](CO)N3CCCCN(C(=O)Nc4ccc(F)cc4)C[C@H]23)cc1,n,n,x,x,n,x
COc1ccc([Si](C)(C)[C@H]2[C@H](CCO)O[C@@]3(C(=O)N4c5c(cc(OC)cc53)C(C)=CC4(C)C)[C@@H]2C)cc1,x,n,x,n,x,x
O=C1N[C@@H](Cc2ccccc2)COCc2cn(nn2)CC[C@@H]1Cc1ccc(Cl)cc1,n,x,x,x,x,n
O=C(CCC(=O)c1ccc(F)cc1)Nc1cccc(C(F)(F)F)c1,n,n,n,n,n,n
N#C/C(=C\Nc1ccc(Cl)cn1)S(=O)(=O)c1ccccc1,-34.6,n,n,n,x,n
COc1ccc2c(c1)C(SCC(=O)NCCc1ccc(Cl)cc1)CC(C)(C)O2 (stereo unspecified),n,n,n,63,n,n
c1ccc(Cc2cnc(N3CCN(Cc4csc5ccccc45)CC3)nc2)cc1,n,n,x,77.0,x,n
CC(=O)COc1ccc2c(-c3ccccc3)cc(=O)oc2c1C,-17.9,n,n,n,x,n
COc1cc([N+](=O)[O-])ccc1NC(=O)Nc1cnccn1,n,n,n,57.5,n,x
COc1ccc(CN2CC3(CN(C(=O)c4ccccc4)C3)c3c([nH]c4cc(OC)ccc34)[C@H]2CO)cc1,n,73,x,x,x,x
CCOC(=O)NNC(=O)CCn1c2c(c3ccccc31)CCCC2,-17,n,n,n,x,n
O=C(Nc1cc(Sc2nc3ccccc3s2)cc([N+](=O)[O-])c1)c1ccccc1F,x,x,n,n,n,15.4
COC(=O)c1ccc(CC2(C)C(=O)Nc3ccc(-c4cccc(C(F)(F)F)c4)cc32)o1 (stereo unspecified),n,n,n,64.8,n,n
COc1ccc(NC(=O)Nc2ccc3c(c2)C(=O)N([C@H](C)CO)C[C@H](C)[C@@H](CN(C)S(=O)(=O)c2ccc(Cl)cc2)O3)cc1,n,n,x,n,n,n
SMILES,Ecoli rRNA inh,S100A4 inh HTS,Vif inh,HIV Env fusion,miR122 inh,FN deposit inh
CCC(=O)Nc1nc2ccccc2n1CCN1CCOCC1,x,x,n,x,n,x
CCc1nc2ccccc2c(C(=O)Oc2cccc3cccnc23)c1C,x,x,n,80,n,n
O=C1c2cccc3c(N4CCCCC4)ccc(c23)C(=O)N1c1ccc(O)cc1,n,n,112.5,n,x,n
N=c1c2c(n(Cc3ccccc3)c3c1CCC3)CCC2,x,x,n,x,n,x
COc1ccccc1C#Cc1ccc2c(c1)[C@H]1[C@H](CCN1S(=O)(=O)c1ccc(C)cc1)[C@@H](CO)N2,n,n,x,x,x,n
Cc1ccc(OCc2nnc(SCc3ccc(C#N)cc3)n2-c2ccc(C)cc2)cc1,x,x,n,64.7,x,x
COc1ccc(/C=N/NC(=O)c2ccccc2O)cc1Cn1nnc2ccccc21,-23,n,n,n,x,n
CSc1ncccc1C(=O)OCC(=O)Nc1ccc(C)c(S(=O)(=O)N2CCOCC2)c1,n,n,n,76,n,n
CC(C)(C)[C@@H]1C=C(C(=O)Nc2ccccc2)O[C@H](OCc2ccc(CO)cc2)C1,n,98.0,n,96.6,n,n
CCOC(=O)C(c1ccccc1)C(Nc1ccccc1)c1ccccn1 (stereo unspecified),n,n,n,n,x,n
CCCC(=O)Nc1ccc2c(c1)C(=O)N(C)[C@H]1CC[C@H](CC(=O)OC)O[C@@H]1CO2,n,n,x,x,x,n
Clc1cccc(CN2CCCCCC2)c1,n,n,n,n,n,n
COc1ccc(C2CC(=O)Oc3cc(C)c(Cl)cc32)cc1 (stereo unspecified),n,n,n,n,n,n
CN1CCC(NC(=O)c2cc(-c3cccc(Br)c3)nc3ccccc23)CC1,-23,n,n,n,n,n
CCc1ccc(-c2cc(C(=O)NCc3ccccn3)c3ccccc3n2)cc1,x,x,n,n,148,x
CC1Cc2ccccc2N1S(=O)(=O)c1cnc(Cl)c(Cl)c1 (stereo unspecified),n,n,n,n,n,n
Cc1ccc(S(=O)(=O)N(C)c2cc(S(=O)(=O)N3CCOCC3)c(C)cc2C)cc1,n,n,n,n,n,n
CC1=C(C(=O)OCC(Br)(Br)Br)C(c2cccc([N+](=O)[O-])c2)NC(=O)N1CCCC(=O)O (stereo unspecified),-19.9,n,n,n,x,n
COc1ccc2c3c([nH]c2c1)[C@H](CO)N(C(=O)c1ccc(F)cc1)CC31CN(C)C1,n,x,x,x,x,x
CCN(Cc1ccccc1)C(=S)NC(=O)c1ccccc1Br,n,n,n,n,x,x
N#Cc1ccc(-c2ccc(OCC(O)Cn3nnc4ccccc43)cc2)cc1 (stereo unspecified),x,x,n,58.9,n,n
COc1ccc(/C=C/C(=O)Nc2ccccc2F)cc1S(=O)(=O)N1CCOCC1,-20,n,n,n,n,n
Cc1c(OCC(N)=O)ccc2c(-c3ccccc3)cc(=O)oc12,n,n,n,n,n,n
Cc1cc(S(=O)(=O)Nc2ccc3cn[nH]c3c2)c(C)cc1Cl,n,n,n,n,144,n
CC(C)n1c(SCC(=O)Nc2nc3c(s2)CCCC3)nc2c1c(=O)n(C)c(=O)n2C,x,x,n,87.5,n,n
